In brackets after ≈: the same amount, converted by molar mass.
What was measured:
Assay type in all cases: functional
Klebsiella pneumoniae = assay: In vitro antibacterial activity measured as minimum inhibitory concentration was evaluated on klebsiella pneumoniae ATCC 10031 (Kp).; conditions: Klebsiella pneumoniae, ATCC 10031; read-out: MIC
Procedure, shortened: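 Serial 2-fold agar dilution in Mueller Hinton medium, run side by side with reference quinolones.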

Bacillus subtilis = assay: In vitro antibacterial activity measured as minimum inhibitory concentration was evaluated on Bacillus subtilis ATCC 6633(Bs).; conditions: Bacillus subtilis, ATCC 6633; read-out: MIC
Procedure, shortened: (§1)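 Serial 2-fold agar dilution in Mueller Hinton medium, run side by side with reference quinolones. Inoculum 10^5 cfu/mL; compound range 0.007–16 µg/mL.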

Staphylococcus aureus [1] = assay: In vitro antibacterial activity measured as minimum inhibitory concentration was evaluated on Staphylococcus aureus ATCC 25178 (Sa).; conditions: Staphylococcus aureus, ATCC 25178; read-out: MIC; procedure, shortened: as §1
Proteus vulgaris = assay: In vitro antibacterial activity measured as minimum inhibitory concentration was evaluated on proteus vulgaris ATCC 8427 (Pv).; conditions: Proteus vulgaris, ATCC 8427; read-out: MIC; procedure, shortened: as §1
Enterobacter cloacae = assay: In vitro antibacterial activity measured as minimum inhibitory concentration, was evaluated on Enterobacter cloacae ATCC 23355 (Ecl).; conditions: Enterobacter cloacae, ATCC 23355; read-out: MIC
Pseudomonas aeruginosa [2] = assay: In vitro antibacterial activity measured as minimum inhibitory concentration was evaluated on Pseudomonas aeruginosa ATCC 10145 (Pa).; conditions: Pseudomonas aeruginosa, ATCC 10145; read-out: MIC; procedure, shortened: as §1
[3] = system: Staphylococcus epidermidis; assay: In vitro antibacterial activity measured as minimum inhibitory concentration was evaluated on Staphylococcus epidermidis ATCC 155-1 (Se).; conditions: Staphylococcus epidermidis, ATCC 155-1; read-out: MIC; procedure, shortened: as §1
Bacillus cereus = assay: In vitro antibacterial activity measured as minimum inhibitory concentration was evaluated on Bacillus cereus ATCC 11778 (Bc).; conditions: Bacillus cereus, ATCC 11778; read-out: MIC; procedure, shortened: as §1
Enterococcus faecalis = assay: In vitro antibacterial activity measured as minimum inhibitory concentration was evaluated on Streptococcus faecalis ATCC 10541 (Sf).; conditions: Enterococcus faecalis, ATCC 10541; read-out: MIC; procedure, shortened: as §1
Escherichia coli [4] = assay: In vitro antibacterial activity measured as minimum inhibitory concentration, was evaluated on Escherichia coli ATCC 23559(Ec).; conditions: Escherichia coli, ATCC 23559; read-out: MIC; procedure, shortened: as §1
Morganella morganii = assay: In vitro antibacterial activity measured as minimum inhibitory concentration was evaluated on morganella morganii ATCC 8019 (Mm).; conditions: Morganella morganii, ATCC 8019; read-out: MIC; procedure, shortened: as §1
Staphylococcus aureus [5] = assay: In vivo efficacy as ED50 against Staphylococcus aureus HS-93 by oral administration in mice.; conditions: Staphylococcus aureus, po; read-out: ED50
Procedure, shortened: (§2)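 Mice, 4 groups of 10, infected intraperitoneally with slightly more than the LD100 of the organism. A single oral dose was given immediately after infection, with four doses (one per group) chosen from in vitro activity. Survival was scored after one week. ED50 (total dose, mg/kg, protecting 50%) was interpolated among group survival rates.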

Escherichia coli [6] = assay: In vivo efficacy as ED50 against Escherichia coli HM-42 by oral administration in mice.; conditions: Escherichia coli, po; read-out: ED50; procedure, shortened: as §2
Pseudomonas aeruginosa [7] = assay: In vivo efficacy as ED50 against Pseudomonas aeruginosa HS-116 by oral administration in mice.; conditions: Pseudomonas aeruginosa, po; read-out: ED50; procedure, shortened: as §2

Structure (SMILES)	MIC (Klebsiella pneumoniae) [µg/mL]	MIC (Bacillus subtilis) [µg/mL]	MIC (Staphylococcus aureus [1]) [µg/mL]	MIC (Proteus vulgaris) [µg/mL]	MIC (Enterobacter cloacae) [µg/mL]	MIC (Pseudomonas aeruginosa [2]) [µg/mL]	MIC [3] [µg/mL]	MIC (Bacillus cereus) [µg/mL]	MIC (Enterococcus faecalis) [µg/mL]	MIC (Escherichia coli [4]) [µg/mL]	MIC (Morganella morganii) [µg/mL]	ED50 (Staphylococcus aureus [5]) [mg/kg]	ED50 (Escherichia coli [6]) [mg/kg]	ED50 (Pseudomonas aeruginosa [7]) [mg/kg]
C[C@H]1COc2c(N3CC(N)C3)c(F)cc3c(=O)c(C(=O)O)cn1c23	0.015 (≈ 0.045 µM)	0.06 (≈ 0.18 µM)	0.12 (≈ 0.36 µM)	0.25 (≈ 0.75 µM)	0.015 (≈ 0.045 µM)	0.25 (≈ 0.75 µM)	0.06 (≈ 0.18 µM)	0.12 (≈ 0.36 µM)	0.12 (≈ 0.36 µM)	0.015 (≈ 0.045 µM)	0.06 (≈ 0.18 µM)	–	–	–
CC1COc2c(N3CC(C)(N)C3)c(F)cc3c(=O)c(C(=O)O)cn1c23 (single isomer, unassigned)	8 (≈ 23 µM)	2 (≈ 5.76 µM)	4 (≈ 11.5 µM)	8 (≈ 23 µM)	4 (≈ 11.5 µM)	32 (≈ 92.1 µM)	4 (≈ 11.5 µM)	4 (≈ 11.5 µM)	4 (≈ 11.5 µM)	8 (≈ 23 µM)	8 (≈ 23 µM)	–	–	–
CC1C(N)CN1c1cc2c(cc1F)c(=O)c(C(=O)O)cn2-c1ccc(F)cc1F (stereo not given)	–	0.03 (≈ 0.0744 µM)	–	0.5 (≈ 1.24 µM)	–	2 (≈ 4.96 µM)	–	–	1 (≈ 2.48 µM)	0.06 (≈ 0.149 µM)	–	8.1	6	78
C[C@H]1COc2c(N3CC(C)(N(C)C)C3)c(F)cc3c(=O)c(C(=O)O)cn1c23	0.12 (≈ 0.32 µM)	0.06 (≈ 0.16 µM)	0.25 (≈ 0.666 µM)	0.5 (≈ 1.33 µM)	0.5 (≈ 1.33 µM)	4 (≈ 10.7 µM)	0.12 (≈ 0.32 µM)	0.5 (≈ 1.33 µM)	2 (≈ 5.33 µM)	0.12 (≈ 0.32 µM)	0.25 (≈ 0.666 µM)	–	–	–
CCn1cc(C(=O)O)c(=O)c2cc(F)c(N3CC(N)C3C)c(F)c21 (stereo not given)	–	0.06 (≈ 0.178 µM)	–	–	0.06 (≈ 0.178 µM)	1 (≈ 2.96 µM)	–	–	1 (≈ 2.96 µM)	0.06 (≈ 0.178 µM)	0.06 (≈ 0.178 µM)	5.1	4	56
C[C@H]1COc2c(N3CC(N(C)C)C3)c(F)cc3c(=O)c(C(=O)O)cn1c23	0.015 (≈ 0.0415 µM)	0.015 (≈ 0.0415 µM)	0.12 (≈ 0.332 µM)	0.25 (≈ 0.692 µM)	0.06 (≈ 0.166 µM)	4 (≈ 11.1 µM)	0.12 (≈ 0.332 µM)	0.06 (≈ 0.166 µM)	2 (≈ 5.53 µM)	0.06 (≈ 0.166 µM)	0.12 (≈ 0.332 µM)	–	–	–
C[C@@H]1[C@@H](N)CN1c1c(F)c(N)c2c(=O)c(C(=O)O)cn(-c3ccc(F)cc3F)c2c1F	0.25 (≈ 0.573 µM)	0.03 (≈ 0.0687 µM)	0.06 (≈ 0.137 µM)	0.5 (≈ 1.15 µM)	0.12 (≈ 0.275 µM)	0.5 (≈ 1.15 µM)	0.12 (≈ 0.275 µM)	0.12 (≈ 0.275 µM)	0.12 (≈ 0.275 µM)	0.03 (≈ 0.0687 µM)	0.12 (≈ 0.275 µM)	–	–	–
CCNCC1(C)CN(c2c(F)cc3c(=O)c(C(=O)O)cn4c3c2OC[C@@H]4C)C1	1 (≈ 2.57 µM)	0.06 (≈ 0.154 µM)	0.5 (≈ 1.28 µM)	1 (≈ 2.57 µM)	0.5 (≈ 1.28 µM)	8 (≈ 20.5 µM)	0.25 (≈ 0.642 µM)	0.5 (≈ 1.28 µM)	2 (≈ 5.14 µM)	0.25 (≈ 0.642 µM)	1 (≈ 2.57 µM)	–	–	–
Cc1c(F)c(N2C[C@H](N)[C@H]2C)nc2c1c(=O)c(C(=O)O)cn2-c1ccc(F)cc1F	0.12 (≈ 0.287 µM)	0.015 (≈ 0.0359 µM)	0.06 (≈ 0.143 µM)	1 (≈ 2.39 µM)	0.12 (≈ 0.287 µM)	0.5 (≈ 1.2 µM)	0.06 (≈ 0.143 µM)	0.06 (≈ 0.143 µM)	0.25 (≈ 0.598 µM)	0.06 (≈ 0.143 µM)	0.25 (≈ 0.598 µM)	–	–	–
CNC1(C)CN(c2c(F)cc3c(=O)c(C(=O)O)cn4c3c2OC[C@@H]4C)C1	0.015 (≈ 0.0415 µM)	0.06 (≈ 0.166 µM)	0.12 (≈ 0.332 µM)	0.5 (≈ 1.38 µM)	0.06 (≈ 0.166 µM)	1 (≈ 2.77 µM)	0.12 (≈ 0.332 µM)	0.12 (≈ 0.332 µM)	0.5 (≈ 1.38 µM)	0.015 (≈ 0.0415 µM)	0.06 (≈ 0.166 µM)	–	–	–
C[C@@H]1[C@@H](N)CN1c1c(F)cc2c(=O)c(C(=O)O)cn(-c3ccc(F)cc3F)c2c1Cl	0.5 (≈ 1.14 µM)	0.12 (≈ 0.274 µM)	0.25 (≈ 0.571 µM)	1 (≈ 2.28 µM)	0.25 (≈ 0.571 µM)	2 (≈ 4.57 µM)	0.5 (≈ 1.14 µM)	1 (≈ 2.28 µM)	2 (≈ 4.57 µM)	0.25 (≈ 0.571 µM)	0.5 (≈ 1.14 µM)	–	–	–
C[C@H]1[C@@H](N)CN1c1c(F)cc2c(=O)c(C(=O)O)cn(C3CC3)c2c1F	0.25 (≈ 0.716 µM)	0.25 (≈ 0.716 µM)	0.25 (≈ 0.716 µM)	1 (≈ 2.86 µM)	0.25 (≈ 0.716 µM)	2 (≈ 5.73 µM)	1 (≈ 2.86 µM)	0.25 (≈ 0.716 µM)	2 (≈ 5.73 µM)	0.25 (≈ 0.716 µM)	0.25 (≈ 0.716 µM)	–	–	–
CC1C(N)CN1c1c(F)cc2c(=O)c(C(=O)O)cn(-c3ccc(F)cc3F)c2c1Cl (stereo not given)	–	0.03 (≈ 0.0685 µM)	–	–	–	0.5 (≈ 1.14 µM)	0.06 (≈ 0.137 µM)	0.03 (≈ 0.0685 µM)	–	0.03 (≈ 0.0685 µM)	–	–	–	–
CC1C(N)CN1c1c(F)cc2c(=O)c(C(=O)O)cn(-c3ccc(F)cc3)c2c1F (stereo not given)	–	–	–	0.5 (≈ 1.24 µM)	–	2 (≈ 4.96 µM)	–	–	2 (≈ 4.96 µM)	0.12 (≈ 0.298 µM)	–	5.7	2.5	55
Cc1c(F)c(N2C[C@H](N)[C@H]2C)nc2c1c(=O)c(C(=O)O)cn2C1CC1	0.12 (≈ 0.346 µM)	0.25 (≈ 0.722 µM)	0.12 (≈ 0.346 µM)	0.25 (≈ 0.722 µM)	0.12 (≈ 0.346 µM)	0.5 (≈ 1.44 µM)	0.12 (≈ 0.346 µM)	0.25 (≈ 0.722 µM)	0.12 (≈ 0.346 µM)	0.12 (≈ 0.346 µM)	0.12 (≈ 0.346 µM)	–	–	–

Source: ChEMBL document CHEMBL1128288, “7-Azetidinylquinolones as antibacterial agents. 3. Synthesis, properties and structure-activity relationships of the stereoisomers containing a 7-(3-amino-2-methyl-1-azetidinyl) moiety” (J Med Chem, 1995)
